Experimental data published in PMC5099076 (Journal of medicinal chemistry, 2015).

Assays:
Dynamic light scattering = assay type: physicochemical; conditions: under assay conditions
Procedure, shortened: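 Concentrated DMSO stocks of test compound diluted in assay buffer to a final 3.2% DMSO. Light scattering read with a 55 mW laser at 826.6 nm, 100% laser power, detector at 90°. Single-point measurements reported.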

PIF pocket of PDK1 = biological target: T1, PIF pocket of PDK1 (Homo sapiens, UniProt O15530); experiment: Fluorescence polarization; assay type: binding
T1 sequence (O15530 1-556): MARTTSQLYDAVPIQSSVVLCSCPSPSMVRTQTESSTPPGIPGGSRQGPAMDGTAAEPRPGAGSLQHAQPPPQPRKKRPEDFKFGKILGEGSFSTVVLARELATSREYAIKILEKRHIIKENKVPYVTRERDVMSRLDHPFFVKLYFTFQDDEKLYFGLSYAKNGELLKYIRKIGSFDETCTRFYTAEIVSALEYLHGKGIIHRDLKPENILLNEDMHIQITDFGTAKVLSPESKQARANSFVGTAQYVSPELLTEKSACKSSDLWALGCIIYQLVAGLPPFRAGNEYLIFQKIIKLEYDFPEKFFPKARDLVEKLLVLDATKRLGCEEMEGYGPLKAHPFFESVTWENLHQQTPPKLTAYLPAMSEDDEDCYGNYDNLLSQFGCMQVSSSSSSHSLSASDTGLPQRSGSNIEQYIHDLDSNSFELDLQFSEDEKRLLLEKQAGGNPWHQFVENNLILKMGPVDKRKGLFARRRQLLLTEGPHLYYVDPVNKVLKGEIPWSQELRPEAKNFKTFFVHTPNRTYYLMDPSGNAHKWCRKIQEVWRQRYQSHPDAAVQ

cruzain = experiment: Cruzain assay; assay type: biochemical; conditions: unrelated enzyme, test for aggregation-based mechanism
Procedure, shortened: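 Test compound preincubated 5 min with 0.8 nM cruzain in 100 mM sodium acetate, pH 5.5, 5 mM DTT, with 0.01% Triton X-100 added where indicated. Reaction started with Z-FR-AMC; final 0.4 nM cruzain, 2.5 μM substrate, 0.5% DMSO. Fluorescence increase (ex 355/em 460 nm) recorded over 5 min. Run in duplicate; DMSO-only controls.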

PDK1 = biological target: T2, PDK1 (Homo sapiens, UniProt O15530); assay type: biochemical; conditions: short peptide substrate, in vitro
T2 sequence (O15530 1-556): T1 sequence (O15530 1-556)

Binding to PDK1 (in words) (PIF pocket of PDK1; FP competitive binding assay) | SMILES | Formation of colloidal aggregates (Dynamic light scattering) | LE (ligand efficiency) (PIF pocket of PDK1; binding energy (ΔG, kcal/mol) per non-hydrogen atom) | Nonspecific inhibition of cruzain (cruzain) | Maximal stimulation of PDK1 activity (PDK1)
 | Cc1ccc(OCCSc2nc3ccccc3n2CC(=O)O)c(C)c1 [compound 1] | Neither compound formed colloidal aggregates | 0.25 kcal/mol per non-hydrogen atom | nor did either compound nonspecifically inhibit | ~ 1.8 fold
negligible | O=C(O)C/C(=C/c1cccc(C(F)(F)F)c1)c1nc2ccccc2o1 [compound 2] |  |  |  | 
 | O=P(O)(O)[C@H](NC[C@@H]1CCCc2ccccc21)c1ccc(F)cc1 [compound 3] | Neither compound formed colloidal aggregates |  | nor did either compound nonspecifically inhibit | ~ 1.8 fold
